We go through two compounds from ChEMBL document CHEMBL1157617, “A new class of naphthalimide-based antitumor agents that inhibit topoisomerase II and induce lysosomal membrane permeabilization and apoptosis” (J Med Chem, 2010).

Activity calls are given as the source filed them. The rule behind the calls is not given here.

The test system of one assay is MCF7. Description: Cytotoxicity against human MCF7 cells after 72 hrs by MTT assay. Type of assay: functional, cell-based. The following applies: MCF7, 24 h, in the assay text read “after 24 hrs” for “after 72 hrs”. An outline of the steps: (§1)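 MTT viability assay on HeLa, HL-60, MCF-7, MKN45 and LS174 cells. MTT (500 μg/mL) was added for 4 h at 37 °C and formazan dissolved in DMSO; A570 was read. IC50 came from linear regression; experiments were done in triplicate.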

The subject of assay [1] is HeLa. Description: Induction of lysosomal membrane permeabilization in human HeLa cells assessed as acridine orange red fluorescence at 7 uM after 24 hrs by flow cytometry. Type of assay: functional. A digest of the protocol:
(§2)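 Each compound was tested at three concentrations on HeLa cells for 24 h. Adherent and floating cells were pooled and stained with 20 μg/mL acridine orange for 2 min at room temperature. Lysosomal rupture was scored by flow cytometry as percentage of cells with AO red fluorescence.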
On the technique in general: Flow cytometry measures light scatter and fluorescence of single cells or particles in a stream.

For assay [2], the system named is HeLa. Description: Induction of lysosomal membrane permeabilization in human HeLa cells assessed as acridine orange red fluorescence at 4 uM after 24 hrs by flow cytometry. Type of assay: functional. An outline of the steps:
as §2

Another assay relates to Calf thymus DNA. Description: Binding affinity to calf thymus DNA assessed as circular dichroism by CD spectroscopy. Type of assay: nucleic-acid assay. To be noted: Bos taurus. An outline of the steps: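 CT DNA (100 μM) with drug (20 μM) in 20 mM Tris-HCl pH 7.4. DNA concentration set by UV absorbance, A260/A280 above 1.8. CD spectrum recorded 200-400 nm in a 1 cm cell after shaking, thermal equilibration and buffer subtraction. Analysed over 230-300 nm.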
In general terms: Circular dichroism is widely used to follow secondary structure.

Assay [3] concerns HeLa. The assay can be described thus: Induction of apoptosis in human HeLa cells assessed as damaged cells at IC50 concentration after 24 hrs using annexin V/propidium iodide staining by flow cytometry. Type of assay: functional. To be noted: in the assay text read “late apoptotic cells” for “damaged cells”. An outline of the steps: (§3)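 HeLa cells, seeded at 1 × 10^6 per well, were treated for 24 h at a fixed concentration set per compound. Cells were washed in cold PBS and resuspended in binding buffer. Staining was annexin V-FITC at 4 °C in the dark for 15 min, then PI for 5 min. Quadrants were read by flow cytometry: live, early apoptotic, late apoptotic, damaged. Run three times.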

Another assay relates to HL-60. Description: Cytotoxicity against human HL60 cells after 72 hrs by MTT assay. Type of assay: functional, cell-based. The following applies: HL-60, 24 h, in the assay text read “after 24 hrs” for “after 72 hrs”. A digest of the protocol: as §1
In general terms: Tetrazolium dyes change colour on reduction, which living cells bring about.

Assay [4] relates to HeLa. The assay can be described thus: Induction of lysosomal membrane permeabilization in human HeLa cells assessed as acridine orange red fluorescence at 10 uM after 24 hrs by flow cytometry. Type of assay: functional. A digest of the protocol:
as §2

For another assay, the system named is MKN-45. Description: Cytotoxicity against human MKN45 cells after 24 hrs by MTT assay. To be noted: MKN-45, 24 h.
Assay [5] concerns HeLa. Description: Induction of cytochrome c release into cytosol in human HeLa cells at IC50 concentration after 24 hrs by FITC/Hoechst soluble immunocytochemical staining. Type of assay: functional, cell-based. An outline of the steps: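 HeLa cells were treated 24 h at compound-specific concentrations, then fixed in 10% formaldehyde, permeabilized in 90% methanol and blocked with milk. Staining was rabbit anti-cytochrome c (1:500) then FITC goat anti-rabbit IgG (1:100), 1 h each at room temperature, with 2 μg/mL Hoechst 33258 as counterstain. Cytosolic green signal was imaged by confocal microscopy.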

In assay [6] the target is DNA topoisomerase 2-alpha (Homo sapiens) (UniProt P11388). Description: Inhibition of DNA topoisomerase 2-mediated kDNA decatenation at 100 uM. An outline of the steps:
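Cell-free topo II decatenation: 0.2 μg kDNA was incubated with HeLa-cell topo II extract and compound at 100 μM. The cleavage buffer contained 50 mM Tris-HCl pH 8.0, 120 mM KCl, 10 mM MgCl2, 1 mM ATP and 0.5 mM DTT. Reactions ran 15 min at 37 °C and were stopped with SDS. Products were resolved on 1% agarose and stained with ethidium bromide.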

In the next assay the test system is Nucleic Acid. Description: Induction of conformational changes in Escherichia coli pBR322 DNA assessed as DNA relaxation at 100 uM after 2 hrs by gel electrophoresis. Type of assay: nucleic-acid assay. A digest of the protocol: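 pBR322 plasmid (200 ng) was incubated with compound at 100 μM in Tris-HCl pH 7.4 for 2 h at 37 °C. Samples ran on 1% agarose and were stained with ethidium bromide; supercoiled versus relaxed forms were judged from gel migration.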

The subject of assay [7] is HeLa. The assay can be described thus: Cytotoxicity against human HeLa cells after 24 hrs by MTT assay.
The nature of assay [8]: Cytotoxicity against human LS 174T cells after 24 hrs by MTT assay. The following applies: LS174T.
For assay [9], the system named is HeLa. The assay can be described thus: Induction of lysosomal membrane permeabilization in human HeLa cells assessed as acridine orange red fluorescence at 14 uM after 24 hrs by flow cytometry. Type of assay: functional. An outline of the steps: as §2
Assay [10] concerns HeLa. The assay can be described thus: Induction of apoptosis in human HeLa cells assessed as early apoptotic cells at IC50 concentration after 24 hrs using annexin V/propidium iodide staining by flow cytometry. Type of assay: functional. An outline of the steps:
as §3

The subject of assay [11] is HeLa. The assay can be described thus: Induction of lysosomal membrane permeabilization in human HeLa cells assessed as acridine orange red fluorescence at 17 uM after 24 hrs by flow cytometry. Type of assay: functional. A digest of the protocol: as §2
Assay [12] has as its system HeLa. The assay can be described thus: Induction of lysosomal membrane permeabilization in human HeLa cells assessed as acridine orange red fluorescence at 20 uM after 24 hrs by flow cytometry. Type of assay: functional. An outline of the steps:
as §2

Chain of DNA topoisomerase 2-alpha (Homo sapiens) (P11388 whole entry): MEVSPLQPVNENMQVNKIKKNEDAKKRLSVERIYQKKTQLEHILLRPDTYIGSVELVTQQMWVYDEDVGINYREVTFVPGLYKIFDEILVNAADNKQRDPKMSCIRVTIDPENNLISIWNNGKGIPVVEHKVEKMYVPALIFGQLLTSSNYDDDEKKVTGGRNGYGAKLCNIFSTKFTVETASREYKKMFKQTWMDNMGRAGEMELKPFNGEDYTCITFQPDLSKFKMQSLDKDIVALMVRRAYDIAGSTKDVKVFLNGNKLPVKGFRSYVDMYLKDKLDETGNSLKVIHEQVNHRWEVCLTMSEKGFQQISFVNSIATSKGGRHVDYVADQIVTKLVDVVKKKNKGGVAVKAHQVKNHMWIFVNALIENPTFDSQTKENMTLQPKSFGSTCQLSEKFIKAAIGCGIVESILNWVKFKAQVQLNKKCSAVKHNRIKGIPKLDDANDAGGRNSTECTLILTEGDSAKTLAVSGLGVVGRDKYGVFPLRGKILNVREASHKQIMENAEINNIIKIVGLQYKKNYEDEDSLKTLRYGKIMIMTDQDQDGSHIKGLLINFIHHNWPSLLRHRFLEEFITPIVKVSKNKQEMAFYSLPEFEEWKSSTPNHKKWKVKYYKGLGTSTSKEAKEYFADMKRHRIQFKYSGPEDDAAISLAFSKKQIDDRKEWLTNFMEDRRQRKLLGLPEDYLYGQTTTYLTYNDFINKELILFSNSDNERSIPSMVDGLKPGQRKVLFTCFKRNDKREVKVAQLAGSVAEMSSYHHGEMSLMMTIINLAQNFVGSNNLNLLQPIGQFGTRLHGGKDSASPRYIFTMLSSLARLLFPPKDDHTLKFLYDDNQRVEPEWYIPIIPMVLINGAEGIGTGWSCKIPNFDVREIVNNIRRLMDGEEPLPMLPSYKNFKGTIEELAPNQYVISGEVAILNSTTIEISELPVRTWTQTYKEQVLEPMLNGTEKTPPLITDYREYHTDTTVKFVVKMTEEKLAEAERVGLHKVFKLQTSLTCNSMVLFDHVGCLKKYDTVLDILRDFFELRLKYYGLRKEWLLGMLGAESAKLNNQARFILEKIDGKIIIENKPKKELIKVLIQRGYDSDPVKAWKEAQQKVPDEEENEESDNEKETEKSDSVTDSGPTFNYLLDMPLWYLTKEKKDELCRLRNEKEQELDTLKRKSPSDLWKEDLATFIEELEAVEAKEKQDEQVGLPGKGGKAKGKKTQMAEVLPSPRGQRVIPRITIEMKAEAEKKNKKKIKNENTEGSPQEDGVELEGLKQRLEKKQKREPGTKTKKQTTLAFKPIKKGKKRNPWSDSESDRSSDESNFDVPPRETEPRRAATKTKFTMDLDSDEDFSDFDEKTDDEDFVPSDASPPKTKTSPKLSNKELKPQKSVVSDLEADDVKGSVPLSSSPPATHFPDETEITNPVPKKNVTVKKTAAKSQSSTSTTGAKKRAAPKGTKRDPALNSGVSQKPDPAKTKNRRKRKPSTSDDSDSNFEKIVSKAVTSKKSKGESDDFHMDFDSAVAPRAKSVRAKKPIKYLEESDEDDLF

`CCCCCCCCN1C(=O)c2cccc3c(NCCN4CCN(C)CC4)ccc(c23)C1=O`: the IC50 (as a rule, the concentration that gives 50% inhibition) in the assay with MCF7 is 8.35 µM; in the assay on HL-60, 12 µM; in the assay with MKN-45 it was 17.4 µM; with HeLa [7], 7.9 µM; in [8], 17.9 µM. The Activity in the assay on HeLa [1] is reported as 88.55%; with HeLa [2], 93.04%; in the assay on HeLa [3], 53.82%; in the assay with HeLa [4] it was 89.89%. Also, the outcome with Calf thymus DNA and with Nucleic Acid was inactive. The result (in the assay on HeLa [5]; in assay [6]) was Active.

For the compound `CCCCCCCCCCCCN1C(=O)c2cccc3c(NCCNCCN(C)C)ccc(c23)C1=O`, the IC50 with MCF7 is 4.52 µM; with HL-60 it was 6.63 µM; with MKN-45 it was 11.8 µM; with HeLa [7], 16.8 µM; in assay [8] it was 18.6 µM. The Activity in the assay on HeLa [9] worked out at 94.85%; in the assay with HeLa [3] it was 20.72%; in the assay on HeLa [10] it was 79.21%; in the assay with HeLa [11], 93.5%; in the assay with HeLa [12], 88.49%. Besides, the outcome in the assay with Calf thymus DNA and with Nucleic Acid was inactive. Besides, the result (in the assay with HeLa [5]; in assay [6]) was Active.
